Reference: ChEMBL document CHEMBL3351343, “Synthesis and biological evaluation of novel sigma-1 receptor antagonists based on pyrimidine scaffold as agents for treating neuropathic pain” (J Med Chem, 2014)

Assays:
[1] = biological target: Sigma non-opioid intracellular receptor 1 (Cavia porcellus, UniProt Q60492); assay: Displacement of [3H]-(+)-pentazocine from sigma-1 receptor in Dunkin Hartley guinea pig brain membranes after 180 mins by liquid scintillation counting analysis; set-up: species or system Membrane
Sigma non-opioid intracellular receptor 1, sequence (Q60492 whole entry): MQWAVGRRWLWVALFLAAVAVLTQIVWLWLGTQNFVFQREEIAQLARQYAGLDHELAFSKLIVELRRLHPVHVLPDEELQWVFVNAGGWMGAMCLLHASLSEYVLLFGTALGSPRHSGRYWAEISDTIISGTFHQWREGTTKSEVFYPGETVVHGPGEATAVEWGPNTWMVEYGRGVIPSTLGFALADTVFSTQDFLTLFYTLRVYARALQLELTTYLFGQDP

[2] = Displacement of [3H]-DTG from sigma-2 receptor in Dunkin Hartley guinea pig brain membrane after 120 mins by liquid scintillation counting analysis in presence of (+)-SKF10047; set-up: species or system Cavia porcellus
[3] = Acute toxicity in po dosed Kun Ming mouse after 24 hrs; format: organism-based; conditions: in vivo
Mus musculus [4] = assay: Antinociceptive activity in Kun Ming mouse pain model assessed as reduction in licking and biting time during phase-1 at 80 mg/kg, ip administered 15 mins prior to formalin challenge relative to vehicle-treated control; format: functional; conditions: route intraperitoneal
Summary of the method: (§1)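 Kun Ming mice (20 ± 2.0 g), 10–12 per group, given vehicle (30% PEG 400) or drug ip at 10 mL/kg 15 min before intraplantar formalin. Time spent licking or biting the injected paw scored at 0–5 min (phase I) and 15–45 min (phase II). Effect (%) = (LTV − LTD)/LTV × 100.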

Mus musculus [5] = assay: Antinociceptive activity in Kun Ming mouse pain model assessed as reduction in licking and biting time during phase-2 at 80 mg/kg, ip administered 15 mins prior to formalin challenge relative to vehicle-treated control; format: functional; conditions: route intraperitoneal; summary of the method: as §1
Mus musculus [6] = assay: Antinociceptive activity in ip dosed Kun Ming mouse pain model assessed as reduction in licking and biting time during phase-2 administered 15 mins prior to formalin challenge relative to vehicle-treated control; format: functional; summary of the method: as §1
Rattus norvegicus [7] = assay: Antineuropathic pain activity in po dosed Sprague-Dawley rat chronic constriction injury model assessed as inhibition of mechanical allodynia measured on day 15 relative to sham-treated control; format: functional
Summary of the method: (§2)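 Sprague-Dawley rats, sciatic nerve chronic constriction injury (four loose 4-0 silk ligatures, chloral hydrate anaesthesia); sham has nerve exposed without ligation. Model confirmed on day 14. Oral dosing in 0.5% methylcellulose, 10 mL/kg, twice daily on days 15–18. Read after first dose (day 15) and last dose (day 18). Von Frey withdrawal threshold and radiant-heat plantar withdrawal latency (30 s cutoff), each paw sampled four times and averaged; 10 rats/group.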

Rattus norvegicus [8] = assay: Antineuropathic pain activity in po dosed Sprague-Dawley rat chronic constriction injury model assessed as inhibition of thermal hypersensitivity measured on day 15 relative to sham-treated control; format: functional; summary of the method: as §2
Rattus norvegicus [9] = assay: Antineuropathic pain activity in po dosed Sprague-Dawley rat chronic constriction injury model assessed as inhibition of mechanical allodynia measured on day 18 by repeated dose treatment assay relative to sham-treated control; format: functional; summary of the method: as §2
Mus musculus [10] = assay: Toxicity in Kun Ming mouse at 20 to 80 mg/kg, ip measured after 30 to 120 mins by rotarod test; format: organism-based; set-up: route intraperitoneal; conditions: in vivo
Summary of the method: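 Rotarod test in Kun Ming mice pretrained to stay 300 s at 10 rpm. Latency to fall from drum turning at 10 rpm measured 30, 60, 90 and 120 min after ip dosing; 8–10 mice per group.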

Rattus norvegicus [11] = assay: Cmax in Sprague-Dawley rat at 320 mg/kg, po by HPLC/MS/MS analysis; format: ADME, organism-based; set-up: dose 320 mg/kg, route oral; conditions: in vivo
Summary of the method: (§3)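 Sprague-Dawley rats (250 ± 5.0 g), n = 8/group, dosed iv via lateral tail vein at 16 mg/kg in 100% saline or by oral gavage at 320 mg/kg as suspension in 0.5% methylcellulose. Serial tail-vein blood into heparinized tubes at 30 min, 1, 2, 3, 4, 5, 6, 7 and 24 h. Plasma treated by acetonitrile protein precipitation, then HPLC/MS on C18 column, 40 °C.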

[12] = Tmax in Sprague-Dawley rat at 320 mg/kg, po by HPLC/MS/MS analysis; format: ADME, organism-based; set-up: dose 320 mg/kg, route oral; conditions: in vivo; summary of the method: as §3
[13] = Half life in Sprague-Dawley rat at 320 mg/kg, po by HPLC/MS/MS analysis; format: ADME, organism-based; set-up: dose 320 mg/kg, route oral; conditions: in vivo; summary of the method: as §3
[14] = AUC (0 to 24 hrs) in Sprague-Dawley rat at 320 mg/kg, po by HPLC/MS/MS analysis; format: ADME, organism-based; set-up: time < 24 hr, dose 320 mg/kg, route oral; conditions: plasma; summary of the method: as §3
[15] = Oral bioavailability in Sprague-Dawley rat at 320 mg/kg; format: ADME, organism-based; conditions: in vivo
[16] = biological target: T1, 5-hydroxytryptamine receptor 1A (Rattus norvegicus) (UniProt P19327); assay: Displacement of [3H]-8-OH-DPAT from rat cerebral cortex 5-HT1A receptor at 1 uM after 30 mins by liquid scintillation counting analysis; format: tissue-based
T1 sequence (whole entry): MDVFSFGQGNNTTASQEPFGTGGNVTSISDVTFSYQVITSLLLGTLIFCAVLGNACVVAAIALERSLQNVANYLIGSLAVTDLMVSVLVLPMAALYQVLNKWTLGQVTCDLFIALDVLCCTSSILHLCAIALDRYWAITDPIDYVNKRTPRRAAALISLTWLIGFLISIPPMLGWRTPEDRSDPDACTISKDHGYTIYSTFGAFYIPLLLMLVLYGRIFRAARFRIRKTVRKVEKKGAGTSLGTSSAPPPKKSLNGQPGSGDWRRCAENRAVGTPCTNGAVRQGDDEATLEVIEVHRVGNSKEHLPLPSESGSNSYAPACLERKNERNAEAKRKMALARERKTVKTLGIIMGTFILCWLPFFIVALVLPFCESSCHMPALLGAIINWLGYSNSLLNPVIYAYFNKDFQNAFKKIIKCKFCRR

[17] = biological target: 5-hydroxytryptamine receptor 2A (Rattus norvegicus) (UniProt P14842); assay: Displacement of [3H]-ketanserin from rat cerebral cortex 5-HT2A receptor at 1 uM after 15 mins by liquid scintillation counting analysis; format: tissue-based
5-hydroxytryptamine receptor 2A (Rattus norvegicus), sequence (P14842 whole entry): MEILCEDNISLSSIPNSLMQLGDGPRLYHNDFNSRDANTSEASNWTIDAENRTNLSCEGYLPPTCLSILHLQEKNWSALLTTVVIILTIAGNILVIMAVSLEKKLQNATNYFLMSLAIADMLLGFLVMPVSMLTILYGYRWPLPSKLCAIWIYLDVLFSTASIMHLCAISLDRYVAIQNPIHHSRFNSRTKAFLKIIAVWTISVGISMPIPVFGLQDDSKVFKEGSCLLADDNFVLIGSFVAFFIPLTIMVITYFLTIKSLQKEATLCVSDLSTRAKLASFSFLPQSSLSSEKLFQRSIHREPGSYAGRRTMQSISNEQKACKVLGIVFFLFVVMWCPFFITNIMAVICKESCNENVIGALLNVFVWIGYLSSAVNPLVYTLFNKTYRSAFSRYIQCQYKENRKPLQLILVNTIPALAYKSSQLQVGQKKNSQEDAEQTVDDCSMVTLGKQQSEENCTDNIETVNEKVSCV

[18] = biological target: Sodium-dependent serotonin transporter (Rattus norvegicus) (UniProt P31652); assay: Displacement of [3H]-paroxetine from rat cerebral cortex serotonin HT transporter at 1 uM after 10 mins by liquid scintillation counting analysis; format: tissue-based
Sodium-dependent serotonin transporter (Rattus norvegicus), sequence (P31652 whole entry): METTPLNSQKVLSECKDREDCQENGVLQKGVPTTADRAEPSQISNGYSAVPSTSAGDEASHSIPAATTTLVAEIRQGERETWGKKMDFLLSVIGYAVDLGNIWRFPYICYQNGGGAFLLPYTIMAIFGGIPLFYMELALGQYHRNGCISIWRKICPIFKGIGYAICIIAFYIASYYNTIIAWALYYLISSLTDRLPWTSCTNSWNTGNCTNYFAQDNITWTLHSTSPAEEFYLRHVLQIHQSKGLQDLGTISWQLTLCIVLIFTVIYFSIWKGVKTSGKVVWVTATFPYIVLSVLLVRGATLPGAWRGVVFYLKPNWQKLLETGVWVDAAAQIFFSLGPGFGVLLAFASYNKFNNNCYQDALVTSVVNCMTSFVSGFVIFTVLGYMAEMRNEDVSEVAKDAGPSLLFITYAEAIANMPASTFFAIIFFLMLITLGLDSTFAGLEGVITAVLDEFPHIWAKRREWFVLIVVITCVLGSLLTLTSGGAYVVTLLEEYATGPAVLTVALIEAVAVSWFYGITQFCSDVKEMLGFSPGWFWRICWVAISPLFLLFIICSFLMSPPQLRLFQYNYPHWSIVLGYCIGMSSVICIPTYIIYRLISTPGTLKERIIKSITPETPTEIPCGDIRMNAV

[19] = biological target: Norepinephrine transporter (Rattus norvegicus) (UniProt Q9WTR4); assay: Displacement of [N-methyl-3H]-nisoxetine from rat hippocampal membrane Noradrenaline transporter at 1 uM after 8 hrs by liquid scintillation counting analysis; format: tissue-based; conditions: Hippocampus
Norepinephrine transporter (Rattus norvegicus), sequence (Q9WTR4 as listed by the source): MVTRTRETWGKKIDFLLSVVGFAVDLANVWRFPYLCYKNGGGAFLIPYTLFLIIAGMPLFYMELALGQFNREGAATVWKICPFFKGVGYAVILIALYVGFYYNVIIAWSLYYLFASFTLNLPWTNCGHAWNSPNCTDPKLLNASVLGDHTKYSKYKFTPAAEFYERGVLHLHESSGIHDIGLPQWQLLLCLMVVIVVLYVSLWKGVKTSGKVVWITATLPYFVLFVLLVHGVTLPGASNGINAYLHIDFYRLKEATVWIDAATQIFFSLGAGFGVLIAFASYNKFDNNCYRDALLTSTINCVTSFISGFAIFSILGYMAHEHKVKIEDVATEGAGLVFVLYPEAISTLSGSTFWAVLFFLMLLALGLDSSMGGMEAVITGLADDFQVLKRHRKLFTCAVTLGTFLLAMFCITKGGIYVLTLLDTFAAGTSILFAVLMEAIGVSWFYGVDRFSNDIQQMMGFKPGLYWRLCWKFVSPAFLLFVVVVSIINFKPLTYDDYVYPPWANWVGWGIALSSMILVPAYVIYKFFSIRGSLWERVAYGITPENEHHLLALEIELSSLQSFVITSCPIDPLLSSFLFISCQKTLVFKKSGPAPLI

[20] = biological target: Adrenergic receptor alpha-1 (Rattus norvegicus) (UniProt P15823+P23944+P43140); assay: Displacement of [3H]-prazosin from rat cerebral cortex adrenergic alpha-1 receptor at 1 uM after 60 mins by liquid scintillation counting analysis; format: tissue-based
[21] = biological target: Mu-type opioid receptor (Homo sapiens) (UniProt P35372); assay: Displacement of [3H]-diprenorphine from human mu-opioid receptor at 1 uM after 150 mins by liquid scintillation counting analysis
[22] = biological target: Cannabinoid receptor 2 (Homo sapiens) (UniProt P34972); assay: Displacement of [3H]-CP-55940 from human CB2 receptor expressed in HEK cells at 1 uM after 90 mins by liquid scintillation counting analysis; format: cell-based; conditions: HEK293
[23] = biological target: Sodium channel protein type 9 subunit alpha (Homo sapiens) (UniProt Q15858); assay: Inhibition of from human Nav 1.7 channel expressed in HEK293 cells at 1 uM after 5 mins by electrophysiological analysis; format: cell-based
Sodium channel protein type 9 subunit alpha (Homo sapiens), sequence (Q15858 whole entry, looked up): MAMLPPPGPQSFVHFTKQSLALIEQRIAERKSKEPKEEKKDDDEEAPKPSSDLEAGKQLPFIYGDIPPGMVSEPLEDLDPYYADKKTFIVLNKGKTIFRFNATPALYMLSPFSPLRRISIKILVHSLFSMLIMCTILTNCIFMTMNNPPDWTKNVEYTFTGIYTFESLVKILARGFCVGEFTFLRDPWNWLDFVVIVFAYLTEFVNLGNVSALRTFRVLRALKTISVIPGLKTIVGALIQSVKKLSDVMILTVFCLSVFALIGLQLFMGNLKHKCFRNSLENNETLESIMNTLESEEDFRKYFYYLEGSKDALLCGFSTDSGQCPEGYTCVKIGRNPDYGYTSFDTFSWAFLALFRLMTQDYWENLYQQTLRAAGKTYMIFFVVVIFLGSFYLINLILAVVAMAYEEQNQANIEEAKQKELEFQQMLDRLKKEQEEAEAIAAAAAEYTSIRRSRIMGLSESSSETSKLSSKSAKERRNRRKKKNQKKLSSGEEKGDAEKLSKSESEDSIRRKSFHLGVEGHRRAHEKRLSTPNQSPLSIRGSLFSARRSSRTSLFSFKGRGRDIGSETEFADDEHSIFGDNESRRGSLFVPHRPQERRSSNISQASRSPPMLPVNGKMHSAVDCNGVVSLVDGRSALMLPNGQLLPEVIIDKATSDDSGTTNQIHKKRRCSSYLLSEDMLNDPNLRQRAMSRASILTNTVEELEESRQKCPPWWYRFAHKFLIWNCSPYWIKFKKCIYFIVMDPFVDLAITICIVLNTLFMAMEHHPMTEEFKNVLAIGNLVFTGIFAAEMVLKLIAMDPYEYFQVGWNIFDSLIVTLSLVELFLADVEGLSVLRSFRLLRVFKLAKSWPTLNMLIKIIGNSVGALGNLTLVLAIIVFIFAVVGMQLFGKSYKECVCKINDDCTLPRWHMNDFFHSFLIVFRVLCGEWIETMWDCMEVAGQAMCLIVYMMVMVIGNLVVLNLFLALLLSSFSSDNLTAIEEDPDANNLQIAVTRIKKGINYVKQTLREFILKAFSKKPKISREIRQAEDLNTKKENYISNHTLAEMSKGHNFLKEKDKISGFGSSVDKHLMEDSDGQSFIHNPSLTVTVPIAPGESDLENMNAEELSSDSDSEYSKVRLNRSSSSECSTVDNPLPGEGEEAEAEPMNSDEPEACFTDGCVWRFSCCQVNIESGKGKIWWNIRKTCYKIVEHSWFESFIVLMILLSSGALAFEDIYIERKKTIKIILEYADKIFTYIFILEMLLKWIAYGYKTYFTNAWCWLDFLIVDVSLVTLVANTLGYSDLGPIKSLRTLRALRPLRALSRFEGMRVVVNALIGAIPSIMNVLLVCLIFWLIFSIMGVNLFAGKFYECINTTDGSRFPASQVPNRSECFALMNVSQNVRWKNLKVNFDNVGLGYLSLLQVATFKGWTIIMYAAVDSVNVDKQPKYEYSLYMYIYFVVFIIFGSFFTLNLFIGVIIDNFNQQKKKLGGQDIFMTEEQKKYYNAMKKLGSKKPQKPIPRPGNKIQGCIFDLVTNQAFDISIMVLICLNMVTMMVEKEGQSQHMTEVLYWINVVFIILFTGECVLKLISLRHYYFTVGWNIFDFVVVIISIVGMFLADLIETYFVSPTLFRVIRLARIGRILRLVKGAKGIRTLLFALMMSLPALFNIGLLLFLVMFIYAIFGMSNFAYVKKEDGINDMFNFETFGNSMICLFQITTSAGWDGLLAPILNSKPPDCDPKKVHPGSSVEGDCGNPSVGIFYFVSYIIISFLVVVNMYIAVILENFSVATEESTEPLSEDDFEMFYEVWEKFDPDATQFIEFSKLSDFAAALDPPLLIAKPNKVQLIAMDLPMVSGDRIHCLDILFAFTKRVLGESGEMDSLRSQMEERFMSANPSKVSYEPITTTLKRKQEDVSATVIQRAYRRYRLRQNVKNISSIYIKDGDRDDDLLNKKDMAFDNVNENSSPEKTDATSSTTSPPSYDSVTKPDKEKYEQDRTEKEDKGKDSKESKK

[24] = biological target: Transient receptor potential cation channel subfamily V member 1 (Homo sapiens) (UniProt Q8NER1); assay: Inhibition of from human TRPV-1 channel expressed in HEK293 cells at 1 uM after 5 mins by electrophysiological analysis; format: cell-based
Transient receptor potential cation channel subfamily V member 1 (Homo sapiens), sequence (Q8NER1 whole entry): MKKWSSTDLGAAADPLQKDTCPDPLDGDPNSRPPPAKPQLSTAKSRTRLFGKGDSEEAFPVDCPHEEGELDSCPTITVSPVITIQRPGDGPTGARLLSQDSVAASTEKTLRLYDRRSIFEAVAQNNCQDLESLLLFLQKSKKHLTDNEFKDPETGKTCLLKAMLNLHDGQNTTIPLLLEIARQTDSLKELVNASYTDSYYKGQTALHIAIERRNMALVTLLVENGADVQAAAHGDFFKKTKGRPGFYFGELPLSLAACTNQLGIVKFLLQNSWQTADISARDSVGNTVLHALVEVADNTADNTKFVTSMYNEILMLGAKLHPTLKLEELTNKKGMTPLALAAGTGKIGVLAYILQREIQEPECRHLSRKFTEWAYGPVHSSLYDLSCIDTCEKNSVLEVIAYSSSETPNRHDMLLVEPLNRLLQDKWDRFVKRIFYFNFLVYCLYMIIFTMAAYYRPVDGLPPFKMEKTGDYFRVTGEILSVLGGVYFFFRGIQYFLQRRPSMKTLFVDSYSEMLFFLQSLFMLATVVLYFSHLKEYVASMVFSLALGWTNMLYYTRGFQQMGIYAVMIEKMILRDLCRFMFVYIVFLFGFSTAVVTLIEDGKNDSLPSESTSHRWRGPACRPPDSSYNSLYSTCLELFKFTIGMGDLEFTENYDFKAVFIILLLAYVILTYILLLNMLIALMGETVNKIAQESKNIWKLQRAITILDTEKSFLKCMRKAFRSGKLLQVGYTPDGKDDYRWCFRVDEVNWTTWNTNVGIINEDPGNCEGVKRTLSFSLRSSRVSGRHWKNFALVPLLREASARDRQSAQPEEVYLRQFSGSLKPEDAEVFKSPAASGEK

Compound: Cc1nc(-c2ccc(Cl)cc2)nc(OCCCN2CCCCC2)c1Cl
- Ki [1]: 1.06 nM
- Ki [2]: 1420 nM
- LD50 at 24 h [3]: > 2000 mg/kg
- Time (Mus musculus [4]): 12.65 s
- Time (Mus musculus [5]): 37.41 s
- Activity (Mus musculus [6]): Dose-dependent effect
- ED50 (Mus musculus [6]): 42.1 mg/kg
- inhibition (Rattus norvegicus [7]): Dose-dependent effect
- ED50 (Rattus norvegicus [7]; 360 h): 58.2 mg/kg
- inhibition (Rattus norvegicus [8]): Dose-dependent effect
- ED50 (Rattus norvegicus [8]; 360 h): 47.2 mg/kg
- inhibition (Rattus norvegicus [9]): Dose-dependent effect
- ED50 (Rattus norvegicus [9]; 432 h): 61.8 mg/kg
- Activity (Mus musculus [10]): Non-toxic
- Cmax (Rattus norvegicus [11]): 17400 ng/mL
- Tmax [12]: 0.5 h
- half-life [13]: 3.81 h
- AUC(0-t) at 24 h [14]: 54700 ng·h/mL
- bioavailability [15]: 75.1%
- inhibition [16]: < 50%
- inhibition [17]: < 50%
- inhibition [18]: < 50%
- inhibition [19]: < 50%
- inhibition [20]: < 50%
- inhibition [21]: < 50%
- inhibition [22]: < 50%
- inhibition [23]: < 50%
- inhibition [24]: < 50%
